Blank lines part the entries; values can stand above or below the compound they belong to. Activity calls are given as the source filed them. The rule behind the calls is not given here.
What was measured:
NCI-H929 = assay: Inhibition of MK2 in Escherichia coli-stimulated human NCI-H929 cells assessed as reduction in MK2 phosphorylation pretreated for 1 hr followed by Escherichia coli stimulation and measured up to 15 mins by western blot analysis; format: cell-based; settings: time 1.15 hrs
THP-1 [1] = assay: Antiinflammatory activity against LPS-stimulated human THP-1 cells assessed as TNF-alpha secretion pretreated for 1 hr followed by LPS stimulation and measured upto 24 hrs by ELISA analysis; format: functional, cell-based
Method in brief: (§1)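 THP-1 cells pre-treated with compound for 1 h (5 μM or 1 μM, depending on the compound), then stimulated with 100 ng/mL LPS. Culture supernatant was taken at 24 h, and TNF-α, IL-6 or IL-1β was measured by sandwich ELISA at 450 nm with 540 nm correction; four biological replicates.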

THP-1 [2] = assay: Inhibition of human Escherichia coli stimulated monocyte activation in human THP-1 cells assessed as suppression of CD49a expression level at 5 uM pretreated for 1 hr and measured up to 24 hrs by flow cytometric analysis; format: functional, cell-based
THP-1 [3] = assay: Inhibition of human Escherichia coli stimulated monocyte activation in human THP-1 cells assessed as decrease in MMP9 expression level at 5 uM pretreated for 1 hr and measured up to 24 hrs; format: functional, cell-based
Method in brief: (§2)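 THP-1 cells pre-treated 1 h with 5 μM compound, then live E. coli up to 24 h. Label-free quantitative proteomics: S-Trap digestion (TCEP reduction, N-ethylmaleimide alkylation, trypsin 2 h at 47 °C), Orbitrap LC–MS/MS with a 180 min gradient. Changes called at FDR <0.05 and 1.5-fold.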

OCI-AML2 [4] = assay: Antiinflammatory activity against Escherichia coli-stimulated human OCI-AML2 cells assessed reduction in IL-1beta level measured at 24 hrs by ELISA analysis; format: functional, cell-based
Method in brief: (§3)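 OCI-AML2 cells stimulated with live E. coli (MOI 2, gentamicin protection). TNF-α, IL-6 and IL-1β in culture supernatant measured by ELISA at 24 h post-treatment, 450 nm with 540 nm correction, four biological replicates.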

THP-1 [5] = assay: Inhibition of human Escherichia coli stimulated monocyte activation in human THP-1 cells assessed as suppression of CD54 expression level at 5 uM pretreated for 1 hr and measured up to 24 hrs by flow cytometric analysis; format: functional, cell-based
THP-1 [6] = assay: Inhibition of human Escherichia coli stimulated monocyte activation in human THP-1 cells assessed as increase in Filamin-B expression level at 5 uM pretreated for 1 hr and measured up to 24 hrs; format: functional, cell-based; method in brief: as §2
THP-1 [7] = assay: Inhibition of human Escherichia coli stimulated monocyte activation in human THP-1 cells assessed as decrease in IL-1beta expression level at 5 uM pretreated for 1 hr and measured up to 24 hrs; format: functional, cell-based; method in brief: as §2
[8] = target: Mitogen-activated protein kinase 14 (Homo sapiens) (UniProt Q16539); settings: THP-1, dose 5.0 µM, time 1.15 hrs
THP-1 [9] = assay: Inhibition of human Escherichia coli stimulated monocyte activation in human THP-1 cells assessed as decrease in CD14 expression level at 5 uM pretreated for 1 hr and measured up to 24 hrs; format: functional, cell-based
THP-1 [10] = assay: Inhibition of human Escherichia coli stimulated monocyte activation in human THP-1 cells assessed as increase in ROCK1 expression level at 5 uM pretreated for 1 hr and measured up to 24 hrs; format: functional, cell-based; method in brief: as §2
THP-1 [11] = assay: Inhibition of human Escherichia coli stimulated monocyte activation in human THP-1 cells assessed as suppression of CD14 expression level at 5 uM pretreated for 1 hr and measured up to 24 hrs; format: functional, cell-based
[12] = test system: Acute myeloid leukemic cell; assay: Antiinflammatory activity against LPS-stimulated patient derived primary AML cells assessed reduction in TNFalpha level measured at 24 hrs by ELISA analysis; format: functional, cell-based; settings: Homo sapiens
Method in brief: (§4)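 CD14+ monocytes from healthy-donor blood (Lymphoprep, then pan-monocyte isolation) or patient AML cells (cultured in IMDM with 20% FBS, IL-3 and SCF). Cells pre-treated 1 h with 5 μM or 1 μM compound, then 100 ng/mL LPS; TNF-α in supernatant measured by ELISA at 24 h. Four (monocytes) or two (AML) biological replicates, error shown as SD.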

THP-1 [13] = assay: Inhibition of human Escherichia coli stimulated monocyte activation in human THP-1 cells assessed as […] of CD44 expression level at 5 uM pretreated for 1 hr and measured up to 24 hrs; format: functional, cell-based
THP-1 [14] = assay: Inhibition of human Escherichia coli stimulated monocyte activation in human THP-1 cells assessed as decrease in CD44 expression level at 5 uM pretreated for 1 hr and measured up to 24 hrs; format: functional, cell-based
THP-1 [15] = assay: Antiinflammatory activity against Escherichia coli induced human THP-1 cells assessed as reduction in proinflammatory phenotype at 5 uM for 1 hr followed by Escherichia coli stimulation and measured upto 24 hrs by MALDI-TOF MS analysis; format: functional, cell-based
Method in brief: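 THP-1 cells pre-treated with compound for 1 h, then infected with live E. coli (MOI 2), spun 500g 5 min, left 15 or 30 min for uptake, then 100 μg/mL gentamicin for 1 h and 20 μg/mL gentamicin thereafter, up to 24 h. Pellets frozen on dry ice, thawed, washed in 100 mM Tris–HCl pH 7.5 at 4 °C, and read by MALDI-TOF MS as the normalized m/z 4964/4632 ratio.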

THP-1 [16] = assay: Antiinflammatory activity against LPS-stimulated human THP-1 cells assessed as disappearance inflammatory phenotype at 5 uM pretreated for 1 hr followed by LPS stimulation and measured upto 24 hrs by ELISA analysis; format: functional, cell-based
THP-1 [17] = assay: Inhibition of human Escherichia coli stimulated monocyte activation in human THP-1 cells assessed as decrease in TLR2 expression level at 5 uM pretreated for 1 hr and measured up to 24 hrs; format: functional, cell-based; method in brief: as §2
OCI-AML2 [18] = assay: Antiinflammatory activity against Escherichia coli-stimulated human OCI-AML2 cells assessed reduction in TNFalpha level measured at 24 hrs by ELISA analysis; format: functional, cell-based; method in brief: as §3
[19] = target: Mitogen-activated protein kinase 14 (Homo sapiens) (UniProt Q16539); assay: Binding affinity to P38alpha (unknown origin) measured at 0.05 to 333.33 nM after 600 secs by SPR analysis; settings: dose 0.05-333.33 nM, time 600.0 sec
Method in brief: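 Biotinylated avidin-p38α was captured on a streptavidin chip from 50 μg/mL, reaching about 7719 RU. A 10-point series (0.05–333.33 nM) ran multicycle at 2 °C against a control surface: 90 s injection at 30 μL/min, then 600 s dissociation.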

THP-1 [20] = assay: Inhibition of P38 MAPK pathway in Escherichia coli-stimulated human THP-1 cells assessed as reduction in IL-1beta expression at 5 uM pretreated for 1 hr followed by Escherichia coli stimulation and measured upto 24 hrs by ELISA analysis
Method in brief: (§5)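 THP-1 cells pre-treated 1 h with 5 μM compound, then infected with live E. coli (MOI 2), followed by gentamicin killing of extracellular bacteria. TNF-α, IL-6 or IL-1β in supernatant measured by ELISA at 24 h, absorbance at 450 nm with 540 nm correction.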

[21] = target: Mitogen-activated protein kinase 14 (Homo sapiens) (UniProt Q16539); settings: THP-1, dose 5.0 µM, time 1.15 hrs; remark: listed apart in the source
THP-1 [22] = assay: Inhibition of human Escherichia coli stimulated monocyte activation in human THP-1 cells assessed as decrease in ICAM-1 expression level at 5 uM pretreated for 1 hr and measured up to 24 hrs; format: functional, cell-based
THP-1 [23] = assay: Inhibition of human Escherichia coli stimulated monocyte activation in human THP-1 cells assessed as upregulation of MMP9 expression level at 5 uM pretreated for 1 hr and measured up to 24 hrs; format: functional, cell-based; method in brief: as §2
THP-1 [24] = assay: Inhibition of P38 MAPK pathway in Escherichia coli-stimulated human THP-1 cells assessed as reduction in IL-6 expression at 5 uM pretreated for 1 hr followed by Escherichia coli stimulation and measured up to 24 hrs by ELISA analysis; method in brief: as §5
[25] = target: MAP kinase-activated protein kinase 2 (Homo sapiens) (UniProt P49137); assay: Inhibition of MK2 in Escherichia coli -stimulated human THP-1 cells assessed as reduction in p38alpha MAPK phosphorylation at 5 uM pretreated for 1 hr followed by Escherichia coli stimulation and measured up to 15 mins by western blot analysis; format: cell-based; settings: time 1.15 hrs
OCI-AML2 [26] = assay: Antiinflammatory activity against Escherichia coli-stimulated human OCI-AML2 cells assessed reduction in IL-6 level measured at 24 hrs by ELISA analysis; format: functional, cell-based; method in brief: as §3
OCI-AML2 [27] = assay: Inhibition of MK2 in Escherichia coli-stimulated human OCI-AML2 cells assessed as reduction inMK2 phosphorylation pretreated for 1 hr followed by Escherichia coli stimulation and measured up to 15 mins by western blot analysis; format: cell-based; settings: time 1.15 hrs
THP-1 [28] = assay: Antiinflammatory activity against LPS-stimulated human THP-1 cells assessed as reduction in IL-1beta level pretreated for 1 hr followed by LPS stimulation and measured upto 24 hrs by ELISA analysis; format: functional, cell-based; method in brief: as §1
THP-1 [29] = assay: Antiinflammatory activity against LPS-stimulated human THP-1 cells assessed as reduction in TNFalpha level pretreated for 1 hr followed by LPS stimulation and measured upto 24 hrs by ELISA analysis; format: functional, cell-based; method in brief: as §1
THP-1 [30] = assay: Antiinflammatory activity against LPS-stimulated human THP-1 cells assessed as reduction in IL-6 level pretreated for 1 hr followed by LPS stimulation and measured upto 24 hrs by ELISA analysis; format: functional, cell-based; method in brief: as §1
THP-1 [31] = assay: Inhibition of human Escherichia coli stimulated monocyte activation in human THP-1 cells assessed as suppression of CD11c expression level at 5 uM pretreated for 1 hr and measured up to 24 hrs by flow cytometric analysis; format: functional, cell-based
THP-1 [32] = assay: Inhibition of cell adhesion in human Escherichia coli stimulated-THP-1 cells by crystal violet staining based assay; format: functional
Method in brief: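 E. coli-stimulated THP-1 cells washed twice with PBS, fixed 15 min in 4% paraformaldehyde, stained 10 min with 5 mg/mL crystal violet, lysed 30 min in 2% SDS. Absorbance read at 550 nm; four biological replicates.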

THP-1 [33] = assay: Inhibition of P38 MAPK pathway in Escherichia coli-stimulated human THP-1 cells assessed as reduction in TNFalpha expression at 5 uM pretreated for 1 hr followed by Escherichia coli stimulation and measured up to 24 hrs by ELISA analysis; method in brief: as §5
Monocyte = assay: Antiinflammatory activity against LPS-stimulated human primary monocyte cells assessed reduction in TNFalpha level measured at 24 hrs by ELISA analysis; format: functional, cell-based; method in brief: as §4

Mitogen-activated protein kinase 14 (Homo sapiens), sequence (Q16539 whole entry): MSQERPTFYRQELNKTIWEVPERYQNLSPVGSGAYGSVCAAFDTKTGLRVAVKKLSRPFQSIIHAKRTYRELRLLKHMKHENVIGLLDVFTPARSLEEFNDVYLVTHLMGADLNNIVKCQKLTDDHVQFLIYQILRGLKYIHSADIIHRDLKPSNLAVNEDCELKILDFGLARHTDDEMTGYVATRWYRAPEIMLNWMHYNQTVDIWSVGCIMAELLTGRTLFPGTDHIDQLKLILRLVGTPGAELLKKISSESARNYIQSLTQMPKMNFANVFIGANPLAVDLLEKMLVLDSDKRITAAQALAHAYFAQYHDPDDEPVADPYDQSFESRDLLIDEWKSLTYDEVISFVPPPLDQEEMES
MAP kinase-activated protein kinase 2 (Homo sapiens), sequence (P49137 whole entry, looked up): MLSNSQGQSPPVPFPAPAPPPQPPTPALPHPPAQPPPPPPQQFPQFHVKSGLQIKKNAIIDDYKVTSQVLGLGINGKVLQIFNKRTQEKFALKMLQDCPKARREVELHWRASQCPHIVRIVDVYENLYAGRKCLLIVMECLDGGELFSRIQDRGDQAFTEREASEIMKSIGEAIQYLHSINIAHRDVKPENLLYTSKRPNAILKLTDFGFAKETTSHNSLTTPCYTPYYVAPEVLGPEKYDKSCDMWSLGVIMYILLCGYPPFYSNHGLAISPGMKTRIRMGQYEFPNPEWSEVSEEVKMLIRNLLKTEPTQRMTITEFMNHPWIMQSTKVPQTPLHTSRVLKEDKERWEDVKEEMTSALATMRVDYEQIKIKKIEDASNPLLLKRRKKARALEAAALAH

IC50 (THP-1 [1]): 400 nM
Tm [8]: 55.1 °C
Activity [19]: Active
Tm [21]: 60.7 °C
inhibition [25]: Active
Compound: Cc1cn(-c2cc(NC(=O)c3ccc(C)c(Nc4nccc(-c5cccnc5)n4)c3)cc(C(F)(F)F)c2)cn1 [NILOTINIB]
inhibition (NCI-H929): Active
inhibition (THP-1 [2]): Active
inhibition (THP-1 [3]): Active
Activity (OCI-AML2 [4]): Active
inhibition (THP-1 [5]): Active
inhibition (THP-1 [6]): Active
inhibition (THP-1 [7]): Active
inhibition (THP-1 [9]): Active
inhibition (THP-1 [10]): Active
inhibition (THP-1 [11]): Active
Activity [12]: Active
inhibition (THP-1 [13]): Active
inhibition (THP-1 [14]): Active
Activity (THP-1 [15]): Active
Activity (THP-1 [16]): Active
inhibition (THP-1 [17]): Active
Activity (OCI-AML2 [18]): Active
inhibition (THP-1 [20]): Active
inhibition (THP-1 [22]): Active
inhibition (THP-1 [23]): Active
inhibition (THP-1 [24]): Active
Activity (OCI-AML2 [26]): Active
inhibition (OCI-AML2 [27]): Active
Activity (THP-1 [28]): Active
Activity (THP-1 [29]): Active
Activity (THP-1 [30]): Active
inhibition (THP-1 [31]): Active
inhibition (THP-1 [32]): Active
inhibition (THP-1 [33]): Active
Activity (Monocyte): Active

Activity [19]: Active
Compound: Cc1ccc(C(=O)Nc2ccc(CN3CCN(C)CC3)c(C(F)(F)F)c2)cc1C#Cc1cnc2cccnn12
